Measured values reported in ChEMBL document CHEMBL4020824, “Discovery of Potent and Orally Bioavailable Dihydropyrazole GPR40 Agonists” (J Med Chem, 2018).
Calls of active or inactive are those of the source. The rule behind the calls is not given here.

Columns and labels:
[1] = molecular target: T1, Free fatty acid receptor 1 (Homo sapiens, UniProt O14842); assay: Agonist activity at human GPR40 expressed in CHOA12 cells assessed as induction of Ca2+ mobilization by FLIPR assay; type: functional, cell-based
[2] = molecular target: T1, Free fatty acid receptor 1; assay: Agonist activity at human GPR40 expressed in CHOA12 cells assessed as induction of Ca2+ mobilization at 8.3 uM by FLIPR assay relative to compound 2; type: functional, cell-based
Liver [3] = assay: Drug level in human liver microsomes treated with 2-((4S,5S)-1-(4-((1-(2-Fluoro-5-methoxyphenyl)piperidin-4-yl)-oxy)phenyl)-4-methyl-3-(trifluoromethyl)-4,5-dihydro-1H-pyrazol-5-yl)acetic acid at 1 to 3 uM incubated for 20 mins in presence of NADPH measured after 90 mins by LC/MS/MS analysis; type: ADME, microsome
How it was run: (§1)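 Human or rat liver microsomal incubations. The read-outs were % parent remaining, % D-ring dealkylation metabolites, % GSH adducts, and half-life (min). The metabolites followed were CYP450-mediated oxidative de-alkylation products (phenols) and GSH conjugates.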

Liver [4] = assay: Drug level in rat liver microsomes treated with 2-((4S,5S)-1-(4-((1-(2-Fluoro-5-methoxyphenyl)piperidin-4-yl)-oxy)phenyl)-4-methyl-3-(trifluoromethyl)-4,5-dihydro-1H-pyrazol-5-yl)acetic acid at 1 to 3 uM incubated for 20 mins in presence of NADPH measured after 90 mins by LC/MS/MS analysis; type: ADME, microsome; how it was run: as §1
Mus musculus = assay: Antidiabetic activity in C57BL/6J mouse assessed as glucose lowering effect at 1 mg/kg, po administered 1 hr prior to glucose challenge measured after 120 mins by IPGTT; type: functional, organism-based

T1 sequence (O14842 whole entry): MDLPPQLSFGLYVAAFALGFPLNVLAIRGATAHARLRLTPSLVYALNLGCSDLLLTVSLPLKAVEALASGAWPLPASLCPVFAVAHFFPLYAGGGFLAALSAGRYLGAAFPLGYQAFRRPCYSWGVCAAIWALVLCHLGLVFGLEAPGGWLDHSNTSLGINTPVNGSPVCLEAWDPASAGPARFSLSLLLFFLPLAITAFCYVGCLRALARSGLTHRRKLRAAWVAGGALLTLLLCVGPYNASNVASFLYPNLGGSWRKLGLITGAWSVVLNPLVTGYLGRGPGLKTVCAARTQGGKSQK

| EC50 [1] [µM] | Activity [2] | Structure (SMILES) | also measured |
| --- | --- | --- | --- |
| 0.68 | – | COc1ccc(C#N)c(N2CCC(Oc3ccc(N4N=C(C(F)(F)F)[C@@H](C)[C@@H]4CC(=O)O)cc3)CC2)c1 | – |
| 0.22 | – | CCOc1ccc(F)c(N2CCC(Oc3ccc(N4N=C(C(F)(F)F)[C@@H](C)[C@@H]4CC(=O)O)cc3)CC2)c1 | – |
| 0.15 to 0.18 | – | COc1cc(N2CCC(Oc3ccc(N4N=C(C(F)(F)F)[C@@H](C)[C@@H]4CC(=O)O)cc3)CC2)c(F)cn1 | – |

More lines, now with the values behind:

| Structure (SMILES) | EC50 [1] [µM] | Activity [2] | also measured |
| --- | --- | --- | --- |
| COc1ccc(F)c(N2CCC(Oc3ccc(N4CCC[C@@H]4CC(=O)O)cc3)CC2)c1 | 1.2 to 2.6 | Active | – |
| C[C@@H]1C(C(F)(F)F)=NN(c2ccc(OC3CCN(c4cc(O)ccc4F)CC3)cc2)[C@H]1CC(=O)O | – | – | Drug uptake (Liver [3]): Metabolite_Detected; Drug uptake (Liver [4]): Metabolite_Detected |
| COc1ccc(F)c(N2CC[C@H](COc3ccc(N4C[C@H](C(F)(F)F)C[C@@H]4CC(=O)O)cc3)C2)c1 | – | Active | – |
| COc1ccc(F)c(N2CCC(Oc3ccc(N4C[C@H](C(F)(F)F)C[C@@H]4CC(=O)O)cc3)CC2)c1 | – | Active | – |
| C[C@@H]1C(C(F)(F)F)=NN(c2ccc(OC3CCN(c4cc(Cl)ccc4Cl)CC3)cc2)[C@H]1CC(=O)O | 0.25 | – | – |
| COc1ccc(F)c(N2CC[C@@H](COc3ccc(N4C[C@H](C(F)(F)F)C[C@@H]4CC(=O)O)cc3)C2)c1 | – | Active | – |
| COc1ccc(F)c(-c2ccc(Cc3ccc(N4C[C@H](C(F)(F)F)C[C@@H]4CC(=O)O)cc3)c(C)c2)c1 | – | – | Activity (Mus musculus): Active |
| C[C@@H]1C(C(F)(F)F)=NN(c2ccc(OC3CCN(c4ccc(F)cc4)CC3)cc2)[C@H]1CC(=O)O | 2.55 to 2.73 | – | – |
| COc1ccc(F)c(N2CCC(Cc3ccc(N4C[C@H](C(F)(F)F)C[C@@H]4CC(=O)O)cc3)CC2)c1 | – | Active | – |
